Laboratory results as given in ChEMBL document CHEMBL3877272, “Synthesis and anti-mitotic activity of 6,7-dihydro-4H-isothiazolo[4,5-b]pyridin-5-ones: In vivo and cell-based studies” (Eur J Med Chem, 2017).

What was measured:
[1] = Antiproliferative activity against human NCI/ADR-RES cells measured after 3 to 4 days by Celltiter-Glo luminescent cell viability assay; format: functional
[2] = Antiproliferative activity against human MDA-MB-468 cells measured after 48 hrs by SRB assay; format: functional, cell-based; conditions: MDA-MB-468, 48 h
[3] = Antiproliferative activity against human MDA-MB-435 cells measured after 96 hrs by Celltiter-Glo assay; format: functional, cell-based; conditions: MDA-MB-435, 96 h
Outline: (§1)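 Cells plated 24 h, then treated 96 h with 0.1% DMSO or concentrations […]; growth by CellTiter-Glo luminescence, normalized to DMSO control; IC50 from dose–response curves by logistic nonlinear regression; mean of three independent experiments.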

[4] = Antiproliferative activity against human MDA-MB-DYT2 cells measured after 96 hrs by Celltiter-Glo assay; format: functional, cell-based; outline: as §1
Paracentrotus lividus [5] = assay: Antimitotic activity in sea urchin embryo assessed as cleavage alteration exposed 8 to 15 mins after fertilization 45 to 55 mins before first mitotic cycle completion measured at 2.5 to 5.5 hrs post dose; format: functional
Outline: (§2)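 Paracentrotus lividus eggs, fertilized in filtered seawater, cultured as monolayer (up to 2000 embryos/mL) at room temperature. Exposed 8–15 min post-fertilization to 2-fold decreasing concentrations (DMSO stock diluted in EtOH; final DMSO ≤0.05%, EtOH ≤1%). Cleavage alteration scored at 8-cell, arrest at early blastula stage (2.5–5.5 h). Effective threshold concentration reported; duplicate measurements.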

[6] = Antiproliferative activity against human NCI60 cells measured after 48 hrs by SRB assay; format: functional; conditions: NCI60, 48 h
[7] = Antiproliferative activity against human MDA-MB-435 cells measured after 48 hrs by SRB assay; format: functional, cell-based; conditions: MDA-MB-435, 48 h
[8] = Antiproliferative activity against human OVCAR8 cells measured after 3 to 4 days by Celltiter-Glo luminescent cell viability assay; format: functional; conditions: OVCAR-8
Paracentrotus lividus [9] = assay: Antimitotic activity in sea urchin embryo assessed as cleavage arrest exposed 8 to 15 mins after fertilization 45 to 55 mins before first mitotic cycle completion measured at 2.5 to 5.5 hrs post dose; format: functional; outline: as §2
[10] = Antiproliferative activity against human TOV112D cells measured after 96 hrs by Celltiter-Glo assay; format: functional, cell-based; outline: as §1
Paracentrotus lividus [11] = assay: Antimitotic activity in sea urchin free-swimming blastulae assessed as microtubule destabilization by measuring embryo spinning exposed 8 to 10 hrs after fertilization measured after 15 mins to 20 hrs; format: functional, Blastula
Outline: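 Free-swimming P. lividus blastulae just after hatching (8–10 h post-fertilization) from same culture, exposed in seawater to 2-fold decreasing concentrations (DMSO stock diluted in EtOH). Settling to well bottom with rapid spinning around animal-vegetal axis scored by light microscopy over 15 min–20 h. Effective threshold concentration; duplicate measurements.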

[12] = Antiproliferative activity against human MDA-MB-231 cells measured after 96 hrs by Celltiter-Glo assay; format: functional, cell-based; conditions: MDA-MB-231, 96 h; outline: as §1
[13] = Antiproliferative activity against human Caov3 cells measured after 96 hrs by Celltiter-Glo assay; format: functional, cell-based; conditions: Caov-3, 96 h; outline: as §1
[14] = Antiproliferative activity against human NCI60 cells at 10 uM after 48 hrs by SRB assay relative to control; format: functional; conditions: NCI60, 48 h, read-out: GI
[15] = Solubility in seawater assessed as micro-crystal formation at 4 uM by light microscopy; format: physicochemical
Outline: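 Compound from 10 mM DMSO stock diluted 10-fold in 96% EtOH, added to seawater with sea urchin embryos; microcrystal formation checked by light microscopy.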

[16] = Antiproliferative activity against human MDA-MB-468 cells measured after 96 hrs by Celltiter-Glo assay; format: functional, cell-based; conditions: MDA-MB-468, 96 h; outline: as §1
[17] = Antiproliferative activity against human NCI-H1975 cells measured after 96 hrs by Celltiter-Glo assay; format: functional, cell-based; conditions: NCI-H1975, 96 h; outline: as §1

| Compound | GI50 [1] [µM] | IC50 [2] [µM] | IC50 [3] [µM] | IC50 [4] [µM] | EC (Paracentrotus lividus [5]) [µM] | GI50 [6] [µM] | IC50 [7] [µM] | GI50 [8] [µM] | EC (Paracentrotus lividus [9]) [µM] | IC50 [10] [µM] | EC (Paracentrotus lividus [11]) [µM] | IC50 [12] [µM] | IC50 [13] [µM] | inhibition of growth at 10 µM [14] [%] | solubility [15] | IC50 [16] [µM] | IC50 [17] [µM] |
| --- | --- | --- | --- | --- | --- | --- | --- | --- | --- | --- | --- | --- | --- | --- | --- | --- | --- |
| O=C1CC(c2ccsc2)c2snc(-c3ccc(Cl)cc3)c2N1 (stereo unspecified) | 0.364 | 0.291 | 0.628 | > 2 | 0.01 | 1.51 | 0.26 | 3.01 | 0.1 | 1.15 | 0.2 | 1.63 | 1.08 | – | – | – | – |
| COc1ccc(C2CC(=O)Nc3c(-c4ccc(F)cc4)nsc32)cc1 (stereo unspecified) | – | – | – | – | 2 | – | – | – | >4 | – | >4 | – | – | 6.2 | – | – | – |
| COc1ccc(-c2nsc3c2NC(=O)CC3c2cc(OC)c(O)c(O)c2OC)cc1 (stereo unspecified) | – | – | – | – | 1 | – | – | – | 2 | – | >5 | – | – | – | – | – | – |
| O=C1CC(c2ccc(Cl)cc2)c2snc(-c3cccc(F)c3)c2N1 (stereo unspecified) | – | – | – | – | >4 | – | – | – | >4 | – | >4 | – | – | 16.5 | Insoluble | – | – |
| COc1ccc(-c2nsc3c2NC(=O)CC3c2cccc(F)c2)cc1 (stereo unspecified) | 2.96 | 1.94 | 1.41 | > 2 | 0.01 | 4.9 | 0.827 | 7.54 | 0.05 | > 2 | 0.2 | > 2 | > 2 | – | – | 1.41 | > 2 |
| COc1ccc(-c2nsc3c2NC(=O)CC3c2ccc3c(c2)OCCO3)cc1 (stereo unspecified) | 0.367 | 0.328 | 0.349 | 1.36 | 0.01 | 0.933 | 0.247 | 1.41 | 0.05 | 0.659 | 0.5 | 1.71 | 0.833 | – | – | 0.451 | 1.24 |
| O=C1CC(c2ccc3c(c2)OCO3)c2snc(-c3cccc(F)c3)c2N1 (stereo unspecified) | – | – | – | – | 1 | – | – | – | 4 | – | >4 | – | – | 5.2 | – | – | – |
| O=C1CC(c2ccc3c(c2)OCO3)c2snc(-c3ccc(F)cc3)c2N1 (stereo unspecified) | – | – | – | – | 1 | – | – | – | >4 | – | >4 | – | – | 11.7 | – | – | – |
| COc1ccc(-c2nsc3c2NC(=O)CC3c2ccc(Cl)cc2)cc1 (stereo unspecified) | – | – | – | – | 0.1 | – | – | – | 0.2 | – | 1 | – | – | 15.7 | – | – | – |
| COc1ccc(C2CC(=O)Nc3c(-c4cccc(F)c4)nsc32)cc1 (stereo unspecified) | – | – | – | – | 2 | – | – | – | >4 | – | >4 | – | – | 5.3 | – | – | – |
| O=C1CC(c2cccc(F)c2)c2snc(-c3cccc(F)c3)c2N1 (stereo unspecified) | – | – | – | – | 1 | – | – | – | >4 | – | >4 | – | – | 6.4 | – | – | – |
| COc1ccc(-c2nsc3c2NC(=O)CC3c2cccc(Cl)c2)cc1 (stereo unspecified) | 0.562 | 0.174 | 0.792 | > 2 | 0.01 | 1.74 | 0.749 | 2.92 | 0.1 | 1.27 | 0.1 | 1.62 | 1.3 | – | – | 0.752 | > 2 |
| O=C1CC(c2cccc(Cl)c2)c2snc(-c3cccc(F)c3)c2N1 (stereo unspecified) | – | – | – | – | 1 | – | – | – | 4 | – | >4 | – | – | – | – | – | – |
| COc1ccc(-c2nsc3c2NC(=O)CC3c2cccc(Cl)c2)cc1OC (stereo unspecified) | – | – | – | – | 2 | – | – | – | >4 | – | >4 | – | – | 14 | – | – | – |
| O=C1CC(c2cccc(Cl)c2)c2snc(-c3ccc(F)cc3)c2N1 (stereo unspecified) | – | – | – | – | 1 | – | – | – | 4 | – | >4 | – | – | 15.6 | – | – | – |
| COc1cc(C2CC(=O)Nc3c(-c4ccccc4)nsc32)cc2c1OCO2 (stereo unspecified) | – | – | – | – | 4 | – | – | – | >4 | – | >4 | – | – | 4.6 | – | – | – |
| COc1ccc(-c2nsc3c2NC(=O)CC3c2cc(OC)c3c(c2OC)OCO3)cc1 (stereo unspecified) | – | – | – | – | 0.05 | – | – | – | 0.2 | – | 1 | – | – | – | – | – | – |
| COc1ccc(-c2nsc3c2NC(=O)CC3c2ccc(F)cc2)cc1 (stereo unspecified) | 2.11 | 2.35 | 1.82 | > 2 | 0.01 | 3.02 | 0.44 | 4.01 | 0.05 | > 2 | 0.1 | > 2 | > 2 | – | – | 1.85 | > 2 |
| COc1cc(C2CC(=O)Nc3c(-c4ccccc4)nsc32)c(OC)c(O)c1O (stereo unspecified) | – | – | – | – | >4 | – | – | – | >4 | – | >4 | – | – | – | – | – | – |
| COc1cc(C2CC(=O)Nc3c(-c4ccc(Cl)cc4)nsc32)c(OC)c2c1OCO2 (stereo unspecified) | – | – | – | – | >4 | – | – | – | >4 | – | >4 | – | – | 7.66 | – | – | – |
| COc1cc(C2CC(=O)Nc3c(-c4cccc(F)c4)nsc32)c(OC)c2c1OCO2 (stereo unspecified) | – | – | – | – | >4 | – | – | – | >4 | – | >4 | – | – | – | – | – | – |
| COc1cc(C2CC(=O)Nc3c(-c4ccccc4)nsc32)c(OC)c2c1OCO2 (stereo unspecified) | – | – | – | – | >4 | – | – | – | >4 | – | >4 | – | – | – | – | – | – |
| O=C1CC(c2ccsc2)c2snc(-c3cccc(F)c3)c2N1 (stereo unspecified) | – | – | – | – | 0.05 | – | – | – | 0.5 | – | 2 | – | – | 7.8 | – | – | – |
| COc1ccc(/C=C\c2cc(OC)c(OC)c(OC)c2)cc1OP(=O)([O-])[O-].[Na+].[Na+] [FOSBRETABULIN DISODIUM] | – | – | 0.00875 | 0.06 | 0.005 | 0.0017 | – | – | 0.01 | 0.0309 | 0.05 | 0.173 | 0.0131 | – | – | – | – |
| O=C1CC(c2ccsc2)c2snc(-c3ccc(F)cc3)c2N1 (stereo unspecified) | – | – | – | – | 0.05 | – | – | – | 0.2 | – | 4 | – | – | – | – | – | – |
| COc1cc(C2CC(=O)Nc3c(-c4cccc(F)c4)nsc32)cc2c1OCO2 (stereo unspecified) | – | – | – | – | 4 | – | – | – | >4 | – | >4 | – | – | 4.4 | – | – | – |
